This note sets out measurements from paper PMC11780632 (Bioinformatics and Biology Insights, 2025).

The structures appear in SMILES notation. Values after ≈ are worked out from the molar mass of the structure shown.

Assay [1] has as its system S. aureus ATCC 25923. Put plainly: Radial diffusion assay. It counts as cell-based, Staphylococcus aureus. Conditions: RDA, Mueller-Hinton agar, 1 × 10^6 CFU/mL, 24 hours at 37°C, done 3 times.
In assay [2] the test system is S. aureus ATCC 25923. As to the kind of experiment: MIC and MBC, micro-broth dilution. The class given is cell-based. Conditions: Staphylococcus aureus, ATCC25923, 24 h. The method, boiled down: (§1)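 Strains were grown aerobically for 24 h at 37°C. Two-fold serial dilutions of test peptide were made in 96-well plates, and an equal volume of bacterial suspension at 1 × 10⁶ CFU/mL was added. Plates were incubated for 24 h at 37°C, with gentamicin as control. MIC was taken as the lowest concentration preventing growth.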
In general terms: Dilution methods test growth across graded concentrations, often in twofold steps.

Another assay deals with E. coli ATCC 25922. As to the kind of experiment: MIC and MBC, micro-broth dilution. The class given is cell-based. Conditions: Escherichia coli, ATCC25922, 24 h. The method, boiled down:
as §1

A further assay has as its system A. baumannii ATCC 19606. Put plainly: MIC and MBC, micro-broth dilution. The class given is cell-based. Conditions: Acinetobacter baumannii, ATCC19606, 24 h. The method, boiled down:
as §1

A further assay relates to P. aeruginosa ATCC 27853. Put plainly: MIC and MBC, micro-broth dilution. The conditions noted are these: Pseudomonas aeruginosa, ATCC27853, 24 h. It counts as cell-based. The method, boiled down: as §1

In the case of `CNC(C)C1CCC(N)C(OC2C(N)CC(N)C(OC3OCC(C)(O)C(NC)C3O)C2O)O1` (centres unmarked) [Gentamicin, gentamicin], the “diameter of the inhibition zone” value with S. aureus ATCC 25923 [1] amounted to 26 mm. Besides, the MIC against S. aureus ATCC 25923 [2] came to 2000 µM (≈ 955 µg/mL); against E. coli ATCC 25922, 1000 µM (≈ 478 µg/mL); in the assay with A. baumannii ATCC 19606, 8000 µM (≈ 3820 µg/mL); against P. aeruginosa ATCC 27853, 4000 µM (≈ 1910 µg/mL).

By MIC is commonly meant the least concentration at which growth counts as inhibited. Low readings indicate greater potency, high ones weaker potency.
